Data set [1] has as its system Mus musculus. Nature of the data set: Immunological activity in mice as the percentage of suppression of the cellular response to EI4 tumor cells at 10 mg/kg. It is filed as functional. In a few lines:
(§1)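 Balb/c mice, groups of 10, immunized ip on day 0 with 10^7 EL4 ascites tumor cells. Dosed orally 10 mg/kg once daily days 0-9, in water with a little NaOH (circa pH 8.5); saline controls. On day 10, spleen cells (1.5×10^7 viable) incubated with 51Cr-labeled EL4 cells (0.5×10^6) for 3 h at 37 °C in 10% CO2. Lysis corrected for spontaneous release; reported as % inhibition of control lysis.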

Data set [2] relates to Mus musculus. Nature of the data set: Compound was evaluated for immunological activity in mice as the percentage of suppression of the humoral response to EI4 tumor cells at 10 mg/kg, po. The data set is classed as functional. A digest of the protocol: (§2)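 Balb/c mice, groups of 10, immunized ip on day 0 with 10^7 EL4 cells. Dosed orally 10 mg/kg once daily days 0-9, in water with a little NaOH (pH ~8.5); saline controls. Titer taken as the dilution giving 50% maximal lysis; reported as % inhibition of control titer.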

Data set [3] is filed under the species Mus musculus. Nature of the data set: Compound was evaluated for the dose required to inhibit the cellular response to 50% (immune activity). The data set is classed as functional. In a few lines: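 Cellular response to EL4 in Balb/c mice measured by spleen-cell lysis of 51Cr-labeled EL4 cells (3 h, 37 °C). Mice were given oral daily doses from day 0 to day 9 at several levels, tested up to 300 mg/kg. ED50 was obtained by linear interpolation between the doses giving above and below 50% inhibition.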

Data set [4] is filed under the species Mus musculus. Nature of the data set: Compound was evaluated for the dose required to inhibit the humoral response to 50% (immune activity). The data set is classed as functional. A digest of the protocol: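 Humoral response to EL4 in Balb/c mice measured as complement-dependent lysis titer of 51Cr-labeled EL4 cells by day-10 sera. Mice were given oral daily doses from day 0 to day 9 at several levels. ED50 was obtained by linear interpolation between the doses bracketing 50% inhibition of the control titer.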

In data set [5] the test system is Mus musculus. Nature of the data set: Compound was evaluated for immunological activity in mice as the percentage of suppression of the cellular response to EI4 tumor cells at 10 mg/kg, po. It is filed as functional. In a few lines: as §1
The nature of data set [6]: Acid dissociation constant was determined. It is filed as ADME. A digest of the protocol: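 pKa by potentiometric titration in 2:1 dioxane-H2O (v/v) against 0.5 N NaOH; apparent pKa read as the pH at half-neutralization.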
For data set [7], the system named is Mus musculus. Put plainly: Compound was evaluated for immunological activity in mice as the percentage of suppression of the humoral response to EI4 tumor cells at 10 mg/kg, po; Data unreliable. The data set is classed as functional, organism-based. Further details: dose 10 mg/kg. A digest of the protocol: as §2

For 26 compounds, Suppression, ED50 and pKa results are on record in ChEMBL document CHEMBL1121658, “Novel immunosuppressive agents. Potent immunological activity of some bensothiopyrano [4,3-c]pyrazol-3-ones” (J Med Chem, 1981).

Usually ED50 stands for the dose at which the effect has come halfway, by size or by number of responders. A lower ED50 goes with an effect at a small dose. By pKa is commonly meant the negative logarithm of the acid dissociation constant. Read a low pKa as a group that gives up its proton readily.

In the case of `Cn1cnc([N+](=O)[O-])c1Sc1ncnc2[nH]cnc12` [AZATHIOPRINE], the Suppression was -3% in data set [1] and 6% in data set [2].
The matching figures for `Sc1ncnc2nc[nH]c12` [MERCAPTOPURINE ANHYDROUS]: 63% and 52%.
Consider `Oc1c2c(nn1-c1cccc(Cl)c1)-c1ccccc1SC2`, for which the ED50 in data set [3] came to 45 mg/kg; in data set [4] it was 9 mg/kg. Besides, the Suppression in data set [2] is reported as 67%; in data set [5], 16%.
As to `Oc1c2c(nn1-c1ccccn1)-c1ccccc1SC2`, the values for the Suppression in data set [1] and in data set [2] were 2% and -19%, respectively.
`Oc1c2c(nn1-c1cccc(Cl)c1Cl)-c1ccccc1SC2` yielded a pKa in data set [6] of 7.28. Also, the Suppression in data set [1] turned out to be 5%; in data set [2], 51%.
For the compound `Oc1c2c(nn1-c1c(Cl)cccc1Cl)-c1ccccc1SC2`, the Suppression in data set [1] is given as 1%; in data set [2], 4%.
The matching figures for `Oc1c2c(nn1-c1ccc(Cl)cc1Cl)-c1ccccc1SC2`: -4% and 20%.
In the case of `Oc1c2c(nn1-c1ccc(Cl)cc1)-c1ccccc1SC2`, the pKa in data set [6] came out at 7.56. For the same compound, the ED50 is 2 mg/kg in data set [3] and 0.5 mg/kg in data set [4]. Further, the Suppression in data set [1] and in data set [2] was more than 90% in each case.
On to `Oc1c2c(nn1-c1ccc(C(F)(F)F)cc1)-c1ccccc1SC2`, for which the ED50 in data set [3] was 6.5 mg/kg; in data set [4], 6 mg/kg. For the same compound, the Suppression in data set [1] is 71%; in data set [2] it was more than 90%.
As for `Oc1c2c(nn1Cc1ccccc1)-c1ccccc1SC2`, the Suppression in data set [1] is on record as -3%; in data set [2], 0%.
In turn, `Oc1c2c(nn1-c1ccccc1Cl)-c1ccccc1SC2` gave a pKa in data set [6] of 7.74. Also, the Suppression is 8% in data set [1] and 45% in data set [2].
On to `O=[N+]([O-])c1ccc(-n2nc3c(c2O)CSc2ccccc2-3)cc1`, for which the Suppression is given as 27% in data set [1] and “Data unreliable” in data set [7].
Turning to `O=P1(N(CCCl)CCCl)NCCCO1` (centres undefined) [CYCLOPHOSPHAMIDE ANHYDROUS], the Suppression is given as 52% in data set [1] and more than 90% in data set [2].
Consider `Oc1c2c(nn1-c1ccc(Cl)c(Cl)c1)-c1ccccc1SC2`, for which the ED50 was found to be 3 mg/kg in data set [3] and 1 mg/kg in data set [4]. For the same compound, the Suppression in data set [1] is listed as 62%; in data set [2] it was 87%.
As for `Cn1nc2c(c1O)CSc1ccccc1-2`, the results for the Suppression in data set [1] and in data set [2] were 14% and -3%, respectively.
For `Oc1c2c(nn1-c1cc(Cl)cc(Cl)c1)-c1ccccc1SC2`, the ED50 in data set [3] was determined as 31 mg/kg; in data set [4] it was 8 mg/kg. The Suppression in data set [1] was 19%; in data set [2], 73%.
Turning to `COc1ccc(-n2nc3c(c2O)CSc2ccccc2-3)cc1`, in data set [6], the pKa amounted to 7.76. The ED50 in data set [3] stood at 240 mg/kg; in data set [4], 150 mg/kg. For the same compound, the Suppression in data set [1] is recorded as -11%; in data set [2], -6%.
In data set [6], `Oc1c2c(nn1-c1ccccc1)-c1ccccc1SC2` yielded a pKa of 7.48. The ED50 in data set [3] came out at 130 mg/kg; in data set [4] it was 70 mg/kg. The values for the Suppression in data set [1] and in data set [7] were 1% and “Data unreliable”, respectively.
In the case of `[O-][S+]1Cc2c(nn(-c3ccc(Cl)cc3)c2O)-c2ccccc21` (centres undefined), the Suppression in data set [1] and in data set [2] was more than 90% each time.
Regarding `Oc1c2c(nn1-c1ccc(Br)cc1)-c1ccccc1SC2`, the pKa in data set [6] is 7.13. Moreover, the ED50 in data set [3] worked out at 3.3 mg/kg; in data set [4], 2 mg/kg. For the same compound, the results for the Suppression in data set [1] and in data set [2] were 84% and more than 90%, respectively.
For `O=c1c2csc3ccccc3c-2nn1-c1ccc(Cl)cc1`, the Suppression is 63% in data set [1] and more than 90% in data set [2].
As for `Oc1c2c(nn1CC(F)(F)F)-c1ccccc1SC2`, the results for the Suppression in data set [1] and in data set [2] were -2% and 17%, respectively.
In turn, `Cc1ccc(-n2nc3c(c2O)CSc2ccccc2-3)cc1` yielded a pKa in data set [6] of 7.64. In addition, the Suppression in data set [1] turned out to be 19%; in data set [2], 46%.
As to `Oc1[nH]nc2c1CSc1ccccc1-2`, the figures for the Suppression in data set [1] and in data set [7] were 1% and “Data unreliable”, respectively.
Consider `CS(=O)(=O)c1ccc(-n2nc3c(c2O)CSc2ccccc2-3)cc1`, for which the results for the ED50 in data set [3] and in data set [4] were more than 300 mg/kg and 170 mg/kg, respectively. The Suppression in data set [1] was 1%; in data set [2] it was 28%.
The matching figures for `Oc1c2c(nn1-c1ccc(F)cc1)-c1ccccc1SC2`: 5.5 mg/kg, 3.3 mg/kg, 86% and more than 90%.
